Test results from ChEMBL document CHEMBL1212813, “alpha-Amino-3-hydroxy-5-methyl-4-isoxazolepropionic acid (AMPA) antagonists: from bench to bedside” (J Med Chem, 2010).

What was measured:
Mus musculus [1] = test: Anticonvulsant activity in po dosed mouse assessed as inhibition of MES-induced tonic seizures; assay type: functional
Outline: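 Mice were dosed orally 2 h before maximal electroshock. The read-out was protection from tonic convulsions, and an ED50 was derived.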

Glutamate NMDA receptor [2] = test: Inhibition of NMDA receptor glycine site from rat cortical membrane
Glutamate NMDA receptor [3] = test: Inhibition of NMDA receptor glutamate site from rat cortical membrane
[4] = Displacement of [3H]AMPA from AMPA receptor in rat cortical membrane; assay type: cell membranes
[5] = Displacement of [3H]kainate from kainate receptor in rat cortical membrane; assay type: cell membranes
Rattus norvegicus [6] = test: Anticonvulsant activity in ip dosed rat assessed as inhibition of MES-induced tonic seizures; assay type: functional
Rattus norvegicus [7] = test: Neuroprotective effect against middle cerebral artery occlusion-induced focal cerebral ischemia in iv dosed spontaneously hypertensive rat brain after 1 to 5 hrs of occlusion; assay type: functional
[8] = Antagonist activity at AMPA receptor in rat cortical membrane assessed as inhibition of AMPA-induced membrane current; assay type: functional, cell membranes
Mus musculus [9] = test: Anticonvulsant activity in ip dosed DBA2 mouse assessed as inhibition of sound-induced clonic seizures; assay type: functional
Rattus norvegicus [10] = species on record: Rattus norvegicus; test: Selectivity ratio IC50 for rat AMPA receptor to IC50 rat kainate receptor
Rattus norvegicus [11] = test: Neuroprotective effect against middle cerebral artery occlusion-induced focal cerebral ischemia in iv dosed spontaneously hypertensive rat; assay type: functional
Mus musculus [12] = test: Anticonvulsant activity in po dosed mouse assessed as inhibition of PTZ-induced seizures; assay type: functional
Homo sapiens [13] = species on record: Homo sapiens; test: Antiepileptic activity in human patient assessed as reduction in refractory partial seizures; assay type: functional; parameters: scale not given: the % may be the effect or the level left
[14] = Antagonist activity at AMPA receptor in rat cortical membrane assessed as inhibition of AMPA-induced calcium accumulation; assay type: functional, cell membranes
Meriones unguiculatus [15] = species on record: Meriones unguiculatus; test: Neuroprotective activity against middle cerebral artery occlusion-induced focal cerebral ischemia in Mongolian gerbils assessed survival of hippocampal CA1 neurons; assay type: functional
Homo sapiens [16] = species on record: Homo sapiens; test: Toxicity in human assessed as ataxia; assay type: organism-based; settings: in vivo
Meriones unguiculatus [17] = test: Neuroprotective activity against middle cerebral artery occlusion-induced focal cerebral ischemia in Mongolian gerbils assessed as reduction in infarct volume at 6 mg/kg, iv bid; assay type: functional; parameters: scale not given: the % may be the effect or the level left
Homo sapiens [18] = species on record: Homo sapiens; test: Toxicity in human assessed as dizziness; assay type: organism-based; settings: in vivo
Homo sapiens [19] = species on record: Homo sapiens; test: Toxicity in human assessed as sedation; assay type: organism-based; settings: in vivo
Meriones unguiculatus [20] = species on record: Meriones unguiculatus; test: Neuroprotective activity against middle cerebral artery occlusion-induced focal cerebral ischemia in Mongolian gerbils assessed as reduction in infarct volume in cortex; assay type: functional; parameters: scale not given: the % may be the effect or the level left
Homo sapiens [21] = species on record: Homo sapiens; test: Toxicity in human assessed as hazy vision; assay type: organism-based; settings: in vivo
[22] = biological target: T1, Glutamate receptor ionotropic, kainate 2 (Homo sapiens, UniProt Q13002); test: Binding affinity to GluR6
Felis catus [23] = species on record: Felis catus; test: Neuroprotective activity against middle cerebral artery occlusion-induced focal cerebral ischemia in cat assessed as reduction in infarct volume in hemesphere; assay type: functional; parameters: scale not given: the % may be the effect or the level left
[24] = biological target: Glutamate receptor ionotropic, kainate 1 (Homo sapiens) (UniProt P39086); test: Binding affinity to GluR5
[25] = biological target: Glutamate receptor ionotropic, kainate 3 (Homo sapiens, UniProt Q13003); test: Binding affinity to GluR7
Felis catus [26] = species on record: Felis catus; test: Neuroprotective activity against middle cerebral artery occlusion-induced focal cerebral ischemia in cat assessed as reduction in infarct volume in cortex; assay type: functional; parameters: scale not given: the % may be the effect or the level left
[27] = biological target: T1, Glutamate receptor ionotropic, kainate 2; settings: 10 uM
Meriones unguiculatus [28] = species on record: Meriones unguiculatus; test: Neuroprotective activity against middle cerebral artery occlusion-induced focal cerebral ischemia in Mongolian gerbils assessed as reduction in infarct volume in hemesphere; assay type: functional; parameters: scale not given: the % may be the effect or the level left
Homo sapiens [29] = species on record: Homo sapiens; test: Toxicity in human assessed as occurance of systemic allodynia; assay type: organism-based; settings: in vivo
Mus musculus [30] = test: Anticonvulsant activity in ip dosed mouse assessed as inhibition of MES-induced tonic seizures; assay type: functional
Rattus norvegicus [31] = test: […] effect against middle cerebral artery occlusion-induced focal cerebral ischemia in spontaneously hypertensive rat assessed as reduction in infarct volume at 20 mg/kg, iv after 2 hrs of occlusion; assay type: functional; parameters: scale not given: the % may be the effect or the level left
[32] = biological target: T2, Solute carrier family 22 member 6 (Homo sapiens, UniProt Q4U2R8); test: Inhibition of human OAT1
T2 sequence (Q4U2R8 whole entry): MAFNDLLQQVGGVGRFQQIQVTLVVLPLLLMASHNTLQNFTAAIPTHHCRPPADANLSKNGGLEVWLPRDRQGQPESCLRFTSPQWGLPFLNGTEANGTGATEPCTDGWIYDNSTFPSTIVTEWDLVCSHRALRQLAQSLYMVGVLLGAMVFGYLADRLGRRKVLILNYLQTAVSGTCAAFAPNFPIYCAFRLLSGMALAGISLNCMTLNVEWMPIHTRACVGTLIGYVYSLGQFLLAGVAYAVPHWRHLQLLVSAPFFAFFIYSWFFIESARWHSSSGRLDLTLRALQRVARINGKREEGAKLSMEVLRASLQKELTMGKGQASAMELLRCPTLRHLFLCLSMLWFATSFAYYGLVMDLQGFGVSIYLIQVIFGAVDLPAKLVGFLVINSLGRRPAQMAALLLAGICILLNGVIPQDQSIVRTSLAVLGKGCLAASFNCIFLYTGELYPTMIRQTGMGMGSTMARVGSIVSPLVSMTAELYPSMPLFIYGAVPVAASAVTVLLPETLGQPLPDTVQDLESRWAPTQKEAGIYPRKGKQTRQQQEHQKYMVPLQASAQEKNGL

Rattus norvegicus [33] = test: Neuroprotective effect against middle cerebral artery occlusion-induced focal cerebral ischemia in spontaneously hypertensive rat at 20 mg/kg, iv after 3 hrs of occlusion; assay type: functional
Rattus norvegicus [34] = test: Neuroprotective effect against middle cerebral artery occlusion-induced focal cerebral ischemia in spontaneously hypertensive rat at 20 mg/kg, iv after 2 hrs of occlusion; assay type: functional
[35] = biological target: T3, Organic anion transporter 3 (Homo sapiens, UniProt Q8TCC7); test: Inhibition of human OAT3
T3 sequence (Q8TCC7 whole entry): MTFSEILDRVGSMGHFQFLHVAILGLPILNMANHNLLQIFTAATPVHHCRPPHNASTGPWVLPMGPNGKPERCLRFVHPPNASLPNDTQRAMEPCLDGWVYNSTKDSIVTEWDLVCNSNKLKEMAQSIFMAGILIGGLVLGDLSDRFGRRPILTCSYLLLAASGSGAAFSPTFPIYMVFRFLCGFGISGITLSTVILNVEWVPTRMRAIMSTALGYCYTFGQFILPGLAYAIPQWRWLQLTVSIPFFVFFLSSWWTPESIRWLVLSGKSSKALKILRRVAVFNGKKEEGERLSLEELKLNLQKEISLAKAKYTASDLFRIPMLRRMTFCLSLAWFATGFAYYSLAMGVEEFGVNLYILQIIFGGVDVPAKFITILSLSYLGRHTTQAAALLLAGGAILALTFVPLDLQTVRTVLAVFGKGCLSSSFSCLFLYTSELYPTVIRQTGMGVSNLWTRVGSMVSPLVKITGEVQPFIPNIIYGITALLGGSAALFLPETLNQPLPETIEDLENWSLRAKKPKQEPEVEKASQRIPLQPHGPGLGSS

[36] = biological target: T4, Solute carrier family 22 member 11 (Homo sapiens, UniProt Q9NSA0); test: Inhibition of human OAT4
T4 sequence (Q9NSA0 whole entry): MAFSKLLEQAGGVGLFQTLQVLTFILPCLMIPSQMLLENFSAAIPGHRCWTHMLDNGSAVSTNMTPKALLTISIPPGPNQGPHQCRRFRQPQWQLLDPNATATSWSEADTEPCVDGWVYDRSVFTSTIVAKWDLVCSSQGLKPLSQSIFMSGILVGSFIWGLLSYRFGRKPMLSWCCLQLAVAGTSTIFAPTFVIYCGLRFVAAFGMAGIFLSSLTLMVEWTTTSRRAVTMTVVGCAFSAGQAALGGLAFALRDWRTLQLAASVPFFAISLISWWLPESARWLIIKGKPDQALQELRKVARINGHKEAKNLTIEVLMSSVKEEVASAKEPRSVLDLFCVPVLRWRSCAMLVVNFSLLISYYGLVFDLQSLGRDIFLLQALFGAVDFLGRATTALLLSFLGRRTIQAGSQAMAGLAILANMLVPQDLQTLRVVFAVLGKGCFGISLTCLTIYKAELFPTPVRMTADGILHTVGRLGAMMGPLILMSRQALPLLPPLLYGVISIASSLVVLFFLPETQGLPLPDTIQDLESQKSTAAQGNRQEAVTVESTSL

T1 sequence (Q13002 whole entry): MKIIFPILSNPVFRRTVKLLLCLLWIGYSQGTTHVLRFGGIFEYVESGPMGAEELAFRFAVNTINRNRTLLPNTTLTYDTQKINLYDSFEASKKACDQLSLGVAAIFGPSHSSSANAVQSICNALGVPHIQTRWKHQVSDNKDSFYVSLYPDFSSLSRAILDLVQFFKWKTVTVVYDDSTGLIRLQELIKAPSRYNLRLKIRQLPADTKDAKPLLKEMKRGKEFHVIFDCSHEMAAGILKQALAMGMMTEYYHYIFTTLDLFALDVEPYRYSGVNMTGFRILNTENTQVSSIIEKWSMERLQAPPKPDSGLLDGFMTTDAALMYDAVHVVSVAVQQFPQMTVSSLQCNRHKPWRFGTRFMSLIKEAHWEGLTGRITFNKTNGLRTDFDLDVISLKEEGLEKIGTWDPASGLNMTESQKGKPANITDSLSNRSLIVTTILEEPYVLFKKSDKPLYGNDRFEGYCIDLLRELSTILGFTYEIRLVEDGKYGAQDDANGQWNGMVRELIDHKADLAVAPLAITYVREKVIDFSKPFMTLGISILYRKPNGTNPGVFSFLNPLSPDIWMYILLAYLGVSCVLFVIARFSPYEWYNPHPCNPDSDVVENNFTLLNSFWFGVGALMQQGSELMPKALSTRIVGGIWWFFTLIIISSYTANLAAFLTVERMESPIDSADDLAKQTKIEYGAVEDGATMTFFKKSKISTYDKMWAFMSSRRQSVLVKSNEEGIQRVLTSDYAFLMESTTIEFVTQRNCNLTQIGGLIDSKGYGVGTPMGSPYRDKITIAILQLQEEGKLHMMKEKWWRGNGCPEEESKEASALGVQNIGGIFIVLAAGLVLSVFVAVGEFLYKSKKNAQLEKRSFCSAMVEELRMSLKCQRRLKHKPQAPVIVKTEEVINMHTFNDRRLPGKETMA
Sequence of Glutamate receptor ionotropic, kainate 3 (Q13003 whole entry): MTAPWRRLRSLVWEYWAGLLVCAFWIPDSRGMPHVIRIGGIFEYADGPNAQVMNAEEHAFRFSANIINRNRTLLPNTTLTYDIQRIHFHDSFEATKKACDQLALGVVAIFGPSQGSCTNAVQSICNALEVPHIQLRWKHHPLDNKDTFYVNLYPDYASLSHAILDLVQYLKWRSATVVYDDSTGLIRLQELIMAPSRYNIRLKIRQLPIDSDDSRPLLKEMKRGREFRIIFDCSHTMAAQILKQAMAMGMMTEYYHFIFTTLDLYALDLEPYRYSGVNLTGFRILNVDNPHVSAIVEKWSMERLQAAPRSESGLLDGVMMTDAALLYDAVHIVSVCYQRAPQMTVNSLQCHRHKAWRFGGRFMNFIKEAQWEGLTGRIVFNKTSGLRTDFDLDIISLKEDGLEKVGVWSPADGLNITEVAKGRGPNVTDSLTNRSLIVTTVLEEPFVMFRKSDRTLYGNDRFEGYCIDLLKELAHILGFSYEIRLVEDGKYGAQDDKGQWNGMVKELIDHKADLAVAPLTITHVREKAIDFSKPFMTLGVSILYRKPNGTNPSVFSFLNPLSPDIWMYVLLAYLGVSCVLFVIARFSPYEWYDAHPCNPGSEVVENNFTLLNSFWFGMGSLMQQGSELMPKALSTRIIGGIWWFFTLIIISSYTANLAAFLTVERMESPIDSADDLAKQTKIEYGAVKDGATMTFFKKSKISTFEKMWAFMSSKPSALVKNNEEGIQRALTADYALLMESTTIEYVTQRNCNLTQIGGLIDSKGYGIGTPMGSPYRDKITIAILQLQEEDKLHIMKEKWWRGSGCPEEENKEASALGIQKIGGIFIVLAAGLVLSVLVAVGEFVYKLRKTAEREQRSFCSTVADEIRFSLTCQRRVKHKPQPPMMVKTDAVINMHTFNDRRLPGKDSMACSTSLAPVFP
Sequence of Glutamate receptor ionotropic, kainate 1 (Homo sapiens) (P39086 whole entry): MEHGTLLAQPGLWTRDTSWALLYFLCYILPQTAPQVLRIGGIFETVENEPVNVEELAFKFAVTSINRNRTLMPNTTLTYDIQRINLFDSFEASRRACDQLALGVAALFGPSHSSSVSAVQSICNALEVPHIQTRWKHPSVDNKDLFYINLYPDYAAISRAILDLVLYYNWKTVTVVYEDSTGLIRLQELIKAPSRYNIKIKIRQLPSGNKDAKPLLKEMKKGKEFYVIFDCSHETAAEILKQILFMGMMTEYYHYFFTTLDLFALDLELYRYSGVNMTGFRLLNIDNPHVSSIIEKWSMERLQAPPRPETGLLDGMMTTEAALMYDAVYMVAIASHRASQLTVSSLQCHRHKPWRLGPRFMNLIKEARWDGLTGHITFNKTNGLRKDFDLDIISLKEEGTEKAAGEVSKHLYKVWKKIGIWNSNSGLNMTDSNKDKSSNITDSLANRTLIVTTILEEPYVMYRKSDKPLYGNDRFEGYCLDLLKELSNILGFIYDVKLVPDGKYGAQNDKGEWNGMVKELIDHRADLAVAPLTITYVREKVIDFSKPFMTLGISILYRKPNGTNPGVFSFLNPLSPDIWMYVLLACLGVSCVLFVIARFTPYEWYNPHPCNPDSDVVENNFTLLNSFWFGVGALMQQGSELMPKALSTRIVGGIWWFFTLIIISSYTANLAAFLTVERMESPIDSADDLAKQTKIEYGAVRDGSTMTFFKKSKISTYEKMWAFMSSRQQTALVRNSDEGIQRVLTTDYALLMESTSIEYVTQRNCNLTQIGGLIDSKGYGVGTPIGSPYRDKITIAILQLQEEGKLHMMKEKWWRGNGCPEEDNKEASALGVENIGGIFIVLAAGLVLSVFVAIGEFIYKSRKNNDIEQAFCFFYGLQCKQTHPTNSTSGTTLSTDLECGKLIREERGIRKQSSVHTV

## Nc1ccncc1 [DALFAMPRIDINE]
Mus musculus [1]
  ED50: 8.4 mg/kg

## O=c1[nH]c2cc([N+](=O)[O-])c([N+](=O)[O-])cc2[nH]c1=O [DNQX]
Glutamate NMDA receptor [2]
  IC50: 9.5 µM
Glutamate NMDA receptor [3]
  IC50: 40 µM
[4]
  IC50: 0.5 µM
[5]
  IC50: 2 µM

## O=c1[nH]c2cc(C(F)(F)F)c(N3CCOCC3)cc2n(CP(=O)(O)O)c1=O [FANAPANEL]
Glutamate NMDA receptor [2]
  IC50: 5.15 µM
Glutamate NMDA receptor [3]
  IC50: 2.8 µM
[4]
  IC50: 0.12 µM
[5]
  IC50: 2.5 µM
Rattus norvegicus [6]
  ED50: 13 mg/kg
Rattus norvegicus [7]
  Activity: 19%

## CN(C)CCOc1ccccc1-c1nc(-c2ccccc2)no1 [IRAMPANEL]
[8]
  IC50: 8.5 µM
Mus musculus [9]
  ED50: 23.4 mg/kg

## O=C(O)CCS [MERCAPTOPROPIONIC ACID]
Mus musculus [1]
  ED50: 17.1 mg/kg

## NS(=O)(=O)c1cccc2c1c([N+](=O)[O-])cc1nc(O)c(O)nc12 [NBQX]
Rattus norvegicus [10]
  Ratio IC50: > 30
Glutamate NMDA receptor [2]
  IC50: > 100 µM
Glutamate NMDA receptor [3]
  IC50: > 90 µM
[4]
  IC50: 0.15 µM
[5]
  IC50: 4.8 µM
Rattus norvegicus [11]
  Activity: 30%
Mus musculus [9]
  ED50: 27.8 mg/kg

## CN1CCC[C@H]1c1cccnc1 [NICOTINE]
Mus musculus [1]
  ED50: 22.7 mg/kg

## C1CCc2nnnn2CC1 [PENTYLENETETRAZOL]
Mus musculus [1]
  ED50: 16.8 mg/kg

## N#Cc1ccccc1-c1cc(-c2ccccn2)cn(-c2ccccc2)c1=O [PERAMPANEL]
Mus musculus [1]
  ED50: 1.6 mg/kg
Mus musculus [9]
  ED50: 0.47 mg/kg
Mus musculus [12]
  ED50: 0.94 mg/kg
Homo sapiens [13]
  Activity: 40%
[14]
  IC50: 0.093 µM

## O=C1C[C@@H]2OCC=C3CN4CC[C@]56c7ccccc7N1[C@H]5[C@H]2[C@H]3C[C@H]46 [STRYCHNINE]
Mus musculus [1]
  ED50: 17.4 mg/kg

## CC(=O)N1N=C(c2ccc(N)cc2)c2cc3c(cc2C[C@H]1C)OCO3 [TALAMPANEL]
Mus musculus [1]
  ED50: 8.6 mg/kg
Meriones unguiculatus [15]
  Activity: 25%
Homo sapiens [16]
  Activity: 26%
Meriones unguiculatus [17]
  Activity: 47%
Homo sapiens [18]
  Activity: 52%

## O=C(O)[C@@H]1C[C@H]2C[C@@H](CCc3nn[nH]n3)CC[C@H]2CN1 [TEZAMPANEL ANHYDROUS]
Homo sapiens [19]
  Activity: 15%
Meriones unguiculatus [20]
  Activity: 31%
Homo sapiens [21]
  Activity: 20%
[4]
  IC50: 1.3 µM
  Ki: 0.68 µM
[22]
  Ki: > 100 µM
Felis catus [23]
  Activity: 18%
[24]
  Kb: 0.2 µM
[25]
  Ki: > 100 µM
[5]
  IC50: 28.1 µM
Felis catus [26]
  Activity: 19%
[27]
  inhibition: < 20%
Meriones unguiculatus [28]
  Activity: 25%
Homo sapiens [29]
  Activity: <= 58%
Mus musculus [30]
  ED50: 2.9 mg/kg

## O=c1[nH]c2cc(-n3ccnc3)c([N+](=O)[O-])cc2[nH]c1=O [YM-90K]
Glutamate NMDA receptor [3]
  Ki: > 100 µM
[4]
  Ki: 0.084 µM
[5]
  Ki: 2.2 µM

## O=C(O)Cn1c(=O)c(=O)[nH]c2cc([N+](=O)[O-])c(-n3ccnc3)cc21 [ZONAMPANEL]
Glutamate NMDA receptor [2]
  IC50: > 100 µM
Rattus norvegicus [31]
  Activity: 55%
Glutamate NMDA receptor [3]
  IC50: > 100 µM
[4]
  Ki: 0.096 µM
[32]
  IC50: 3 µM
[5]
  IC50: 4.6 µM
Rattus norvegicus [33]
  Activity: 35%
Rattus norvegicus [34]
  Activity: 45%
[35]
  IC50: 6.6 µM
[36]
  IC50: 300 µM
